Results on 15 molecules are retold here after ChEMBL document CHEMBL3352202 (J Med Chem, 2014).

Data set [1] is described as follows: Antiproliferative activity against human PC3 cells after 96 hrs by SRB assay. The note with it: PC-3, 96 h. In kind it is functional, cell-based. The procedure, abridged: (§1)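 Prostate cancer lines were exposed to compound for 96 h, with cell growth read by sulforhodamine B staining. Results are IC50 ± SEM.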
For orientation: Sulforhodamine B stains cellular protein and so reports cell mass.

A short description of data set [2]: Antiproliferative activity against human PPC1 cells after 96 hrs by SRB assay. It is filed as functional, cell-based. The note with it: PPC-1, 96 h. The procedure, abridged: as §1
Another data set deals with LNCaP. Kind of data set: Antiproliferative activity against human LNCAP cells after 96 hrs by SRB assay. In kind it is functional, cell-based. The procedure, abridged: as §1
A further data set deals with A-375. Kind of data set: Antiproliferative activity against human A375 cells after 96 hrs by SRB assay. In kind it is functional, cell-based. As to conditions: A-375, 96 h.
The next data set concerns DU-145. The data set is described as follows: Antiproliferative activity against human DU145 cells after 96 hrs by SRB assay. It is filed as functional, cell-based. As to conditions: DU-145, 96 h. The procedure, abridged: as §1
A short description of data set [3]: Antiproliferative activity against mouse B16-F1 cells after 96 hrs by SRB assay. It is filed as functional, cell-based. The note with it: B16-F1, 96 h.
For data set [4], the system named is Liver microsome. Kind of data set: Half life in rat liver microsomes at 0.5 uM by LC-MS/MS analysis. A general note: Microsomes from liver hold many membrane-bound enzymes, among them those of drug oxidation.
For the next data set, the system named is Liver. Kind of data set: Half life in mouse liver microsomes at 0.5 uM by LC-MS/MS analysis.
The subject of data set [5] is Liver microsome. Kind of data set: Half life in human liver microsomes at 0.5 uM by LC-MS/MS analysis.
Data set [6] concerns the target T1, Tubulin (Bos taurus) (UniProt Q6B856+Q862L2+Q862F3). Kind of data set: Inhibition of bovine brain tubulin polymerization at 5 uM for 20 mins by spectrophotometry. The procedure, abridged:
(§2)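 Bovine brain tubulin (0.4 mg, >97% pure) in general tubulin buffer pH 6.9 (80 mM PIPES, 2.0 mM MgCl2, 0.5 mM EGTA, 1 mM GTP) with compound at 5 or 10 μM, 37 °C. A340 was read each minute for 20 min, and percent inhibition was taken relative to vehicle.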

For data set [7], the target named is T1, Tubulin (Bos taurus). The data set is described as follows: Inhibition of bovine brain tubulin polymerization at 10 uM for 20 mins by spectrophotometry. The procedure, abridged:
as §2

A word on the IC50: it is the concentration at which inhibition is half-maximal. For the molecule `COc1cc(C(=O)c2csc(-c3ccccc3)n2)cc(OC)c1OCCN1C(=O)c2ccccc2C1=O`, the IC50 was above 10000 nM in data set [1]; 600 nM in data set [2]; 1400 nM with LNCaP; 3100 nM in the data set on A-375; 600 nM with DU-145; 1300 nM in data set [3].

Consider `COc1cc(C(=O)c2c[nH]c(Nc3ccccc3)n2)cc(OC)c1OC`, for which the IC50 (in [1]; in data set [2]; in the data set with LNCaP; with A-375; in the data set on DU-145; in [3]) was above 30000 nM throughout.

On to `COCOc1c(OC)cc(C(=O)c2csc(-c3ccccc3)n2)cc1OC`, for which the IC50 in data set [1] is 17 nM; in [2], 22 nM; in the data set with LNCaP it was 31 nM; in the data set with A-375, 20 nM; in the data set with DU-145, 112 nM; in data set [3], 19 nM. Besides, the figures for the t1/2 in the data set with Liver microsome [4], in the data set with Liver and in the data set on Liver microsome [5] were 9.7 min, 4 min and 7.8 min, respectively.

As to `COc1cc(-c2cccc3[nH]c(-c4n[nH]c5ccccc45)nc23)cc(OC)c1OC`, the IC50 is 800 nM in data set [1]; 1000 nM in [2]; 1600 nM with LNCaP; 1100 nM in the data set with A-375; 4000 nM in the data set on DU-145.

For the molecule `COc1cc(C(=O)c2csc(-c3ccccc3)n2)cc(OC)c1OCCN`, the IC50 in [1] turned out to be 158 nM; in data set [2] it was 184 nM; in the data set on LNCaP, 117 nM; in the data set with A-375, 527 nM; in the data set on DU-145, 464 nM; in [3] it was 142 nM.

Broadly, the inhibition is the percentage by which the read-out fell short of the control. With `COc1cc(-c2nccc3[nH]c(-c4ccc5[nH]ccc5c4)nc23)cc(OC)c1OC`, the IC50 in data set [1] was found to be 6 nM; in [2], 42 nM; with LNCaP it was 5 nM; with A-375, 5 nM. For the same molecule, the t1/2 in the data set on Liver microsome [4] worked out at 30.4 min; with Liver, 19.7 min; in the data set on Liver microsome [5] it was 45.3 min. The inhibition against Tubulin (Bos taurus) [6] stood at 33%; at Tubulin (Bos taurus) [7] it was 81%.

With `COc1cc(C(=O)c2csc(-c3ccccc3)n2)cc(OC)c1OC(=O)CCl`, the IC50 was above 10000 nM in data set [1]; above 10000 nM in [2]; above 10000 nM in the data set with LNCaP; 10800 nM in the data set on A-375; above 10000 nM in the data set on DU-145; 3200 nM in [3].

As for `COc1cc(C(=O)c2csc(-c3ccccc3)n2)cc(OC)c1OCc1ccccc1`, the IC50 was above 10000 nM in [1]; above 10000 nM in data set [2]; above 10000 nM in the data set with LNCaP; above 10000 nM in the data set with A-375; above 10000 nM in the data set with DU-145; 10600 nM in data set [3].

`COc1cc(-c2cccc3[nH]c(-c4ccccc4)nc23)cc(OC)c1OC`: the IC50 in data set [1] was 2400 nM; in data set [2], 2100 nM; with LNCaP, 2100 nM; in the data set with DU-145 it was 7800 nM.

Take `COc1cc(-c2cccc3[nH]c(-c4c[nH]c5ccccc45)nc23)cc(OC)c1OC`: the IC50 is 900 nM in data set [1]; 1300 nM in data set [2]; 800 nM in the data set on LNCaP; 600 nM with A-375; 4200 nM in the data set with DU-145.

For the molecule `COc1cc(C(=O)c2csc(Nc3ccccc3)n2)cc(OC)c1OC`, the IC50 in data set [1] is 21 nM; in data set [2], 43 nM; in the data set with LNCaP, 28 nM; in the data set on A-375, 28 nM; in the data set with DU-145, 71 nM; in data set [3], 65 nM.

Regarding `COc1cc(C(=O)c2csc(-c3ccccc3)n2)cc(OC)c1OC`, the 50% inhibitory concentration (IC50) in data set [1] worked out at 21 nM; in data set [2], 43 nM; in data set [3] it was 55 nM.

With `COc1cc(C(=O)c2csc(Nc3ccc4[nH]ccc4c3)n2)cc(OC)c1OC`, the half-inhibitory concentration (IC50) in data set [1] was 12 nM; in data set [2], 15 nM; in the data set with LNCaP it was 13 nM; in the data set on A-375, 25 nM; with DU-145, 24 nM; in data set [3], 84 nM.

As for `COc1cc(-c2cccc3[nH]c(-c4ccc5[nH]ccc5c4)nc23)cc(OC)c1OC`, the IC50 in [1] was 22 nM; in [2], 20 nM; with LNCaP it was 28 nM; in the data set with A-375, 25 nM; in the data set on DU-145, 57 nM. Besides, the inhibition was determined as 30% at Tubulin (Bos taurus) [6] and 60% at Tubulin (Bos taurus) [7].

For `COc1cc(C(=O)c2csc(-c3ccccc3)n2)cc(OC)c1OC(=O)C(F)(F)F`, the IC50 in data set [1] is above 10000 nM; in data set [2], above 10000 nM; with LNCaP, above 10000 nM; in the data set with A-375, 22200 nM; in the data set with DU-145, above 10000 nM; in data set [3] it was 8900 nM.
